In ChEMBL document CHEMBL5247673, “Discovery of Small Molecules Targeting the Frameshifting Element RNA in SARS-CoV-2 Viral Genome” (ACS Med Chem Lett, 2023):
Active and inactive are the calls of the source. No cut-off for these calls is given here.

Legend:
[1] = tested on: Severe acute respiratory syndrome coronavirus 2; test: Binding affinity to 5'-CY5-labelled SARS-CoV-2 frameshift element RNA by MST analysis
In short: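 Single-concentration MST screen against 5′-Cy5-labelled FSE RNA at 100 μM compound. A hit required an MST shift greater than 3SD of the DMSO signal, with the lead compound as positive control.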

[2] = tested on: Severe acute respiratory syndrome coronavirus 2; test: Binding affinity to 5'-CY5-labelled SARS-CoV-2 frameshift element RNA by SPR analysis
In short: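 Single-concentration SPR at 100 μM compound over immobilized FSE RNA, with the lead compound as positive control.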

[3] = tested on: Severe acute respiratory syndrome coronavirus 2; test: Binding affinity to SARS-CoV-2 frameshift element RNA assessed as thermal stability by measuring change in melting temperature of RNA by circular dichroism analysis
In short: (§1)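 FSE RNA thermal melt with compound at 150 or 500 μM. Tm was taken from first-derivative melting curves and reported as ΔTm.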

[4] = tested on: MCF7; test: Cytotoxicity against human MCF7 cells assessed as reduction in cell viability upto 100 uM measured after 48 hrs by Cell-titer Glo luminescent assay; type: toxicity, cell-based; conditions: mcf7, 48 h
In short: (§2)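 MCF-7 cell viability after 48 h compound exposure.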

[5] = tested on: Reticulocyte; test: Binding affinity to wild-type SARS-CoV-2 frameshift element RNA pseudoknot sequence transfected with Renilla/Firefly luciferase in rabbit reticulocyte lysate assessed as frameshifting by measuring ratio of renilla/firefly luminescence by dual-luciferase reporter assay; type: subcellular; conditions: Severe acute respiratory syndrome coronavirus 2
In short: (§3)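 In vitro frameshifting reporter with the SARS-CoV-2 or RSV pseudoknot placed between Renilla (0 frame) and firefly (−1 frame) luciferases. Frameshifting was the luminescence ratio. Frameshifting and translation were normalized to WT plus DMSO. Controls were a 5′ stop codon, a 3′ stop codon and a same-frame construct. Data are mean ± SD, n = 3.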

[6] = tested on: Reticulocyte; test: Binding affinity to wild-type SARS-CoV-2 frameshift element RNA pseudoknot sequence transfected with Renilla/Firefly luciferase in rabbit reticulocyte lysate assessed as translation by measuring ratio of renilla luminescence by dual-luciferase reporter assay; type: subcellular; conditions: Severe acute respiratory syndrome coronavirus 2; in short: as §3
[7] = tested on: Reticulocyte; test: Binding affinity to wild-type Rous sarcoma virus frameshift element RNA pseudoknot sequence transfected with Renilla/Firefly luciferase in rabbit reticulocyte lysate assessed as frameshifting by measuring ratio of renilla/firefly luminescence by dual-luciferase reporter assay; type: subcellular; in short: as §3
[8] = tested on: Reticulocyte; test: Binding affinity to wild-type Rous sarcoma virus frameshift element RNA pseudoknot sequence transfected with Renilla/Firefly luciferase in rabbit reticulocyte lysate assessed as translation by measuring ratio of renilla luminescence by dual-luciferase reporter assay; type: subcellular; in short: as §3
[9] = tested on: Reticulocyte; test: Binding affinity to wild-type SARS-CoV-2 frameshift element RNA pseudoknot sequence transfected with Renilla/Firefly luciferase in rabbit reticulocyte lysate assessed as reduction in frameshifting by dual-luciferase reporter assay relative to control; type: subcellular; set-up: scale not given: the % may be the effect or the level left; conditions: Severe acute respiratory syndrome coronavirus 2; in short: as §3
[10] = tested on: Reticulocyte; test: Binding affinity to wild-type Rous sarcoma virus frameshift element RNA pseudoknot sequence transfected with Renilla/Firefly luciferase in rabbit reticulocyte lysate assessed as reduction in frameshifting by dual-luciferase reporter assay relative to control; type: subcellular; set-up: scale not given: the % may be the effect or the level left; in short: as §3
[11] = tested on: Reticulocyte; test: Binding affinity to wild-type Rous sarcoma virus frameshift element RNA pseudoknot sequence transfected with Renilla/Firefly luciferase in rabbit reticulocyte lysate assessed as inhibition of translation by dual-luciferase reporter assay relative to control; type: subcellular; conditions: concentration not given here; in short: as §3
[12] = tested on: Severe acute respiratory syndrome coronavirus 2; test: Binding affinity to SARS-CoV-2 frameshift element RNA at 150 uM by water ligand observed gradient spectroscopic analysis
In short: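 WaterLOGSY NMR of 150 μM compound, alone and with 5 μM unlabelled FSE RNA. N-methyl-L-valine served as internal non-binding control, and a phase inversion of ligand peaks was read as binding.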

[13] = tested on: Severe acute respiratory syndrome coronavirus 2; test: Binding affinity to 5'-CY5-labelled SARS-CoV-2 frameshift element RNA at 50 uM by MST analysis
[14] = tested on: Severe acute respiratory syndrome coronavirus 2; test: Binding affinity to 5'-Cy5-labelled SARS-CoV-2 frameshift element RNA at 10 uM by microarray-based fluorescence analysis
[15] = Binding affinity to 5'-biotin-labelled SARS-CoV-2 frameshift element RNA assessed as dissociation constant by SPR analysis; set-up: species or system Severe acute respiratory syndrome coronavirus 2
In short: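 5′-Biotin FSE RNA was captured on a streptavidin-coated SPR surface. Compound was injected at 15.6–1000 μM, and KD came from steady-state fitting to a 1:1 Langmuir model. Stoichiometry was estimated from Rmax and the molecular ratio.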

[16] = Binding affinity to 5'-CY5-labelled SARS-CoV-2 frameshift element RNA assessed as dissociation constant by MST analysis; set-up: species or system Severe acute respiratory syndrome coronavirus 2
In short: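 MST titration of the compound (4.9–500 μM) into 5′-Cy5-labelled FSE RNA. KD was fitted from T-jump values.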

[17] = tested on: Severe acute respiratory syndrome coronavirus 2; test: Binding affinity to SARS-CoV-2 frameshift element RNA assessed as thermal stability by measuring change in melting temperature of RNA at 150 uM by circular dichroism analysis; in short: as §1
[18] = tested on: Severe acute respiratory syndrome coronavirus 2; test: Binding affinity to SARS-CoV-2 frameshift element RNA assessed as thermal stability by measuring change in melting temperature of RNA at 500 uM by circular dichroism analysis; in short: as §1
[19] = Cytotoxicity against human MCF7 cells assessed as cell viability at 50 uM measured after 48 hrs by Cell-titer Glo luminescent assay relative to control; type: toxicity, cell-based; conditions: read-out: Activity; in short: as §2
[20] = tested on: MCF7; test: Inhibition of programmed -1 ribosomal frameshifting in human MCF7 cells harboring pCherryGFP-Inframe-noFSE plasmid assessed as inhibition of GFP expression incubated for 30 mins by fluorescence microscopic analysis; type: functional, cell-based
In short: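 MCF-7 cells were treated with compound at various concentrations and transfected with an mCherry–FSE–GFP reporter: WT, a stop-codon negative control, or an in-frame no-FSE plasmid. GFP expression was the read-out, compared with a DMSO (0 μM) control. Data are mean ± SD of three independent experiments.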

| SMILES | Activity [1] | Activity [2] | other results |
| --- | --- | --- | --- |
| COc1cccc(-c2nc(NCCN3CCOCC3)c3ccccc3n2)c1 | inactive | inactive |  |
| CCNCC1CCN(c2c(F)cc3c(=O)c(C(=O)O)cn(CC)c3c2F)C1 (stereo not drawn) [MERAFLOXACIN] | Active |  | ΔTm [3]: -3.7 °C; Activity [4]: Non-Toxic; Ratio [5]: 0.21; Ratio [6]: 0.9; Ratio [7]: 0.59; Ratio [8]: 0.7; Activity [9]: 79%; Activity [10]: 41%; inhibition [11]: 30% |
| COc1ccc(-c2nc(NCCCN3CCC(N4CCCCC4)CC3)c3ccccc3n2)cc1 |  |  | Activity [12]: inactive; Activity [13]: inactive |
| COc1ccc(-c2nc(N3CC(N4CCOCC4)C3)c3ccccc3n2)cc1 | inactive | Active |  |
| COc1ccc(-c2nc(NCCN3CCOCC3)c3ccc(OC)cc3n2)cc1 | Active | Active |  |
| COc1ccc(-c2nc(NCCN3CCN(C)CC3)c3ccccc3n2)cc1 | Active | Active |  |
| COc1ccc(-c2nc(NCCN3CCOCC3)c3cc(OC)c(OC)cc3n2)cc1 | Active | Active |  |
| COc1ccc(-c2nc(NCCN3CCOCC3)c3cc(-c4ccc(S(N)(=O)=O)cc4)ccc3n2)cc1 | inactive | Active |  |
| COc1ccccc1-c1nc(NCCN2CCOCC2)c2ccccc2n1 | inactive | Active |  |
| COc1ccc(F)cc1COc1ccc(-c2nc(NCCN3CCOCC3)c3ccccc3n2)cc1 | inactive | inactive |  |
| COc1ccc(-c2nc(NCCN3CCOCC3)c3cc(-c4cn[nH]c4)ccc3n2)cc1 | inactive | Active |  |
| COc1ccc(-c2nc(NCCN3CCOCC3)c3ccccc3n2)cc1 | Active | Active | Activity [14]: Active; Activity [12]: Active; Kd [15]: 147 µM; Kd [16]: 139 µM; ΔTm [17]: -2.5 °C; ΔTm [18]: -4.5 °C; viability at 48 h, 50 µM [19]: 91.6%; Ratio [5]: 0.99; Ratio [6]: 1.35; Ratio [7]: 1.21; Ratio [8]: 0.77; inhibition [20]: inactive |
| CC#CCOc1ccc(-c2nc(NCCN3CCOCC3)c3ccccc3n2)cc1 | inactive | inactive |  |
| CCOC(=O)c1ccccc1NC(=O)N1CCCN(Cc2csc(C)n2)CC1 | Active |  | ΔTm [3]: 2.2 °C; Ratio [5]: 1.02; Ratio [6]: 1.01; Ratio [7]: 1.13; Ratio [8]: 0.96 |
| COc1ccc(-c2nc(NCCN3CCOCC3)c3cc([N+](=O)[O-])ccc3n2)cc1 | inactive | inactive |  |
| COc1ccc(-c2nc(NCCN3CCOCC3)c3ccc(-c4ccc(S(N)(=O)=O)cc4)cc3n2)cc1 | inactive | inactive |  |
| COc1ccc(-c2nc(NCCN3CCOCC3)c3cc(-c4ccc(N5CCOCC5)c(C)c4)ccc3n2)cc1 | inactive | Active |  |
| CCOC(=O)c1cccc(Nc2nc(-c3cccnc3)nc3ccccc23)c1 |  |  | Activity [12]: inactive; Activity [13]: inactive |
| COc1ccc(-c2nc(NCCN3CCOCC3)c3cccc(OC)c3n2)cc1 | inactive | Active |  |
| CCN(CCN1CCOCC1)c1nc(-c2ccc(OC)cc2)nc2ccccc12 | inactive | Active |  |
| COc1ccc(-c2nc(NCCN3CCOCC3)c3cc(C(F)(F)F)ccc3n2)cc1 | Active | inactive |  |
| O=[N+]([O-])c1ccc(-c2nc(NCCN3CCOCC3)c3ccccc3n2)cc1 | inactive | inactive |  |
| COc1ccc(-c2nc(NCCN3CCOCC3)c3c(OC)cccc3n2)cc1 | inactive | Active |  |
| COc1ccc(-c2nc(NCCN3CCOCC3)c3ccc(C(F)(F)F)cc3n2)cc1 | Active | inactive |  |
| FC(F)(F)c1ccc(-c2nc(NCCN3CCOCC3)c3ccccc3n2)cc1 | inactive | Active |  |
| COc1ccc(-c2nc(NCCN3CCOCC3)c3ccc(-c4cn[nH]c4)cc3n2)cc1 | Active | Active |  |
| COc1ccc(-c2nc(NCCN3CCOCC3)c3cc(OC)ccc3n2)cc1 | Active | Active | Kd [15]: 60 µM; viability at 48 h, 50 µM [19]: 95.6%; Ratio [5]: 0.98; Ratio [6]: 0.98; Ratio [7]: 1.13; Ratio [8]: 0.82 |
| COc1ccc(-c2nc(NCCS(=O)(=O)N3CCOCC3)c3ccccc3n2)cc1 | inactive | Active |  |
| COc1ccc(-c2nc(NCCN3CCOCC3)c3ccc([N+](=O)[O-])cc3n2)cc1 | inactive | inactive |  |
